{
  "source": "ChEMBL document CHEMBL4382247",
  "about": "“A novel series of napabucasin derivatives as orally active inhibitors of signal transducer and activator of transcription 3 (STAT3)” (Eur J Med Chem, 2019)",
  "key": {"U-251 [1]": {"test_system": "U-251", "experiment": "Antiproliferative activity against human U251 cells after 72 hrs by MTT assay", "format": "functional, cell-based", "conditions": "U-251, 72 h", "summary_of_the_method": "(§1)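 Cells seeded at 5 × 10^3 per well and cultured 24 h before compound addition at varied concentrations, then grown a further 72 h; 0.5% DMSO as solvent control. MTT (5mg/ml solution) added for 4 h, formazan dissolved in DMSO, absorbance read at 570nm. Each treatment in triplicate; Mean ± SD.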"}, "HepG2 [2]": {"test_system": "HepG2", "experiment": "Antiproliferative activity against human HepG2 cells after 72 hrs by MTT assay", "format": "functional, cell-based", "conditions": "HepG2, 72 h", "summary_of_the_method": "as §1"}, "PC-3": {"test_system": "PC-3", "experiment": "Antiproliferative activity against human PC3 cells after 72 hrs by MTT assay", "format": "functional, cell-based", "conditions": "PC-3, 72 h", "summary_of_the_method": "as §1"}, "HepG2 [3]": {"test_system": "HepG2", "experiment": "Potency index, ratio of napabucasin IC50 to test compound IC50 for human HepG2 cells", "format": "functional"}, "HT-29": {"test_system": "HT-29", "experiment": "Potency index, ratio of napabucasin IC50 to test compound IC50 for human HT-29 cells", "format": "functional"}, "CT26 [4]": {"test_system": "CT26", "experiment": "Potency index, ratio of napabucasin IC50 to test compound IC50 for mouse CT26 cells", "format": "functional"}, "CT26 [5]": {"test_system": "CT26", "experiment": "Antitumor activity against mouse CT26 cells implanted in BALB/c mouse assessed as tumor growth inhibition at 50 mg/kg, po administered once daily measured every 3 days relative to control", "format": "functional", "conditions": "72 h, read-out: TGI", "summary_of_the_method": "(§2)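 Male BALB/c mice, 6 weeks old, given 1 × 10^6 CT-26 cells subcutaneously in the right flank. At about 70 mm3 tumour volume, randomized into groups of five and dosed orally once daily with 50mg/kg or vehicle (5% NMP in PEG 400). Tumours measured by caliper every 3 days, V = ab^2/2. Tumours weighed at sacrifice. TGI computed from mean tumour weights. T/C computed as mean RTV (Vt/V0) treated over control.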"}, "CT26 [6]": {"test_system": "CT26", "experiment": "Antitumor activity against mouse CT26 cells implanted in BALB/c mouse assessed as tumor growth at 50 mg/kg, po administered once daily measured every 3 days relative to control", "format": "functional", "summary_of_the_method": "as §2"}, "[7]": {"experiment": "Toxicity in BALB/c mouse implanted with mouse CT26 cells assessed as change in body weight at 50 mg/kg, po administered once daily", "format": "organism-based", "conditions": "in vivo", "summary_of_the_method": "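Mice bearing subcutaneous CT-26 tumours, five per group, given 50mg/kg orally each day in 5% NMP/PEG 400, with an equal-volume vehicle control group. Body weight and behaviour monitored over the treatment period.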"}, "[8]": {"experiment": "Cardiotoxicity in BALB/c mouse implanted with mouse CT26 cells assessed as effect on heart morphology by measuring cell inflammation at 50 mg/kg, po administered once daily by H and E staining based histopathological analysis", "format": "toxicity, organism-based", "conditions": "in vivo", "summary_of_the_method": "(§3)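 CT-26 subcutaneous flank tumour model in male BALB/c mice, five per group, dosed orally at 50mg/kg daily in 5% NMP/95% PEG 400 versus vehicle. After treatment, heart, liver, spleen, lung and kidney collected, sectioned and stained with H&E for histological examination.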"}, "[9]": {"experiment": "Cardiotoxicity in BALB/c mouse implanted with mouse CT26 cells assessed as effect on heart morphology by measuring edema at 50 mg/kg, po administered once daily by H and E staining based histopathological analysis", "format": "toxicity, organism-based", "conditions": "in vivo", "summary_of_the_method": "as §3"}, "[10]": {"experiment": "Cardiotoxicity in BALB/c mouse implanted with mouse CT26 cells assessed as effect on heart morphology by measuring necrosis at 50 mg/kg, po administered once daily by H and E staining based histopathological analysis", "format": "toxicity, organism-based", "conditions": "in vivo", "summary_of_the_method": "as §3"}, "[11]": {"experiment": "Hepatotoxicity in BALB/c mouse implanted with mouse CT26 cells assessed as effect on liver morphology by measuring necrosis at 50 mg/kg, po administered once daily by H and E staining based histopathological analysis", "format": "toxicity, organism-based", "conditions": "in vivo", "summary_of_the_method": "as §3"}, "[12]": {"experiment": "Toxicity in BALB/c mouse implanted with mouse CT26 cells assessed as effect on spleen morphology by measuring cell inflammation at 50 mg/kg, po administered once daily by H and E staining based histopathological analysis", "format": "organism-based", "conditions": "in vivo", "summary_of_the_method": "as §3"}, "[13]": {"experiment": "Toxicity in BALB/c mouse implanted with mouse CT26 cells assessed as effect on lung morphology by measuring cell inflammation at 50 mg/kg, po administered once daily by H and E staining based histopathological analysis", "format": "organism-based", "conditions": "in vivo", "summary_of_the_method": "as §3"}, "[14]": {"experiment": "Toxicity in BALB/c mouse implanted with mouse CT26 cells assessed as effect on lung morphology by measuring edema at 50 mg/kg, po administered once daily by H and E staining based histopathological analysis", "format": "organism-based", "conditions": "in vivo", "summary_of_the_method": "as §3"}, "U-251 [15]": {"test_system": "U-251", "experiment": "Decrease in total STAT3 level in human U251 cells at 200 nM after 24 hrs by Western blot analysis", "format": "ADME, cell-based", "conditions": "u-251, 24 h, 0.2 µM", "summary_of_the_method": "(§4)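 Cells treated 24 and 48 h. Lysed in RIPA with protease inhibitors, protein quantified by BCA, equal amounts run on 10% SDS-PAGE and transferred to PVDF. Blocked in 5% milk, probed overnight at 4 °C with anti-total STAT3, anti-p-STAT3 (Tyr705) and GAPDH antibodies. ECL detection.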"}, "HepG2 [16]": {"test_system": "HepG2", "experiment": "Decrease in total STAT3 level in human HepG2 cells at 400 nM after 24 hrs by Western blot analysis", "format": "ADME, cell-based", "conditions": "hepg2, 24 h, 0.4 µM", "summary_of_the_method": "as §4"}, "[17]": {"biological_target": "T1, Signal transducer and activator of transcription 3 (Homo sapiens, UniProt P40763)", "T1 sequence (P40763 whole entry)": "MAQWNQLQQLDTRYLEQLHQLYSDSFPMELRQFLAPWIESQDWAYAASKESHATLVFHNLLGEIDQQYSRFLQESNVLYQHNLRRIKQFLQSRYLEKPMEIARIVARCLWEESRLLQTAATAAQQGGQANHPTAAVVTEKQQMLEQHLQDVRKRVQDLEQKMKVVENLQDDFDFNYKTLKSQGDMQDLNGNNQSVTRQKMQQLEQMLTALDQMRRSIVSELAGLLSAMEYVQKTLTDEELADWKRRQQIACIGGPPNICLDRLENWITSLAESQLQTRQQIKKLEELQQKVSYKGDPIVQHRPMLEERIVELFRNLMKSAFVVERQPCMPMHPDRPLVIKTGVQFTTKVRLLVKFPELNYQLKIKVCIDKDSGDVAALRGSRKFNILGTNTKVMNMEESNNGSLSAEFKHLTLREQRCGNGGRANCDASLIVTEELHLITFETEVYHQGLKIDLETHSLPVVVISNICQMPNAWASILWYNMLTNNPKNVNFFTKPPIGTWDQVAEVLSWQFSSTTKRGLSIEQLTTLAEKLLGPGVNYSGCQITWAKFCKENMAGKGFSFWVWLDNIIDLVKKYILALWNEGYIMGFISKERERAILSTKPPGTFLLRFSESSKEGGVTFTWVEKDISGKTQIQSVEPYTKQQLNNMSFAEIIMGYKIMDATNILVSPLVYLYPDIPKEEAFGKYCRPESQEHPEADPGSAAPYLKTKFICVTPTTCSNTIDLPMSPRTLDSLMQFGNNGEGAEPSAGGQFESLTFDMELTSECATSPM", "experiment": "Inhibition of STAT3 phosphorylation at Y705 residue in human U251 cells at 200 nM after 24 hrs by Western blot analysis", "format": "cell-based", "summary_of_the_method": "as §4"}, "[18]": {"biological_target": "T1, Signal transducer and activator of transcription 3", "experiment": "Inhibition of STAT3 phosphorylation at Y705 residue in human HepG2 cells at 400 nM after 24 hrs by Western blot analysis", "format": "cell-based", "summary_of_the_method": "as §4"}, "U-251 [19]": {"test_system": "U-251", "experiment": "Decrease in total STAT3 level in human U251 cells at 200 nM after 24 to 48 hrs by sandwich-ELISA", "format": "ADME, cell-based", "conditions": "u-251, 0.2 µM", "summary_of_the_method": "(§5)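 Cells treated 24 or 48 h. Whole-cell lysates made in lysis buffer with protease inhibitor cocktail. Total STAT3 and p-STAT3 Y705 measured by sandwich ELISA. Three repeats; groups compared with control by paired t-test; means ± S.D.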"}, "HepG2 [20]": {"test_system": "HepG2", "experiment": "Decrease in total STAT3 level in human HepG2 cells at 400 nM after 24 to 48 hrs by sandwich-ELISA", "format": "ADME, cell-based", "conditions": "hepg2, 0.4 µM", "summary_of_the_method": "as §5"}, "[21]": {"biological_target": "T1, Signal transducer and activator of transcription 3", "experiment": "Inhibition of STAT3 phosphorylation at Y705 residue in human U251 cells at 200 nM after 24 to 48 hrs by sandwich-ELISA", "format": "cell-based", "summary_of_the_method": "as §5"}, "[22]": {"biological_target": "T1, Signal transducer and activator of transcription 3", "experiment": "Inhibition of biotin-labelled DNA probe binding to recombinant N-terminal FLAG-tagged STAT3 (unknown origin) expressed in HEK293 cells at 100 to 200 nM by EMSA", "format": "cell-based", "summary_of_the_method": "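HEK293T cells transiently transfected with N-terminal FLAG-STAT3 (10 µg per 10 cm dish) and harvested at 48 h. STAT3 purified on anti-FLAG magnetic beads and eluted with FLAG peptide (200 µg/mL). Chemiluminescent EMSA with biotin-labelled STAT3 probe, 5 µL protein and 1 µL probe per lane. Cold-probe and anti-STAT3 antibody lanes included.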"}, "[23]": {"biological_target": "T1, Signal transducer and activator of transcription 3", "experiment": "Binding affinity to recombinant N-terminal His-tagged STAT3 (unknown origin) expressed in baculovirus infected Sf9 insect cells by SPR analysis", "summary_of_the_method": "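STAT3 made by baculovirus: bacmid generated in Sf9, virus amplified in Sf9, protein expressed in High Five cells. Purified on Ni-NTA and by gel filtration (>90% pure). Amine-coupled to a CM5 chip. Compound run at 18.75–600 nM in 5% DMSO/PBS on Biacore X100. KD taken from equilibrium fit.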"}},
  "note": "Active and inactive are the calls of the source. The calls are words filed in the database; no cut-off is given here.",
  "data": [
    {"molecule": "O=C(NCCN1CCCCC1)c1cc2c(o1)C(=O)c1ccccc1C2=O", "values": [
      {"measurement": "IC50", "setting": "U-251 [1]", "result": 220, "unit": "nM"},
      {"measurement": "IC50", "setting": "HepG2 [2]", "result": 490, "unit": "nM"},
      {"measurement": "IC50", "setting": "PC-3", "result": 4130, "unit": "nM"},
      {"measurement": "Ratio IC50", "setting": "HepG2 [3]", "result": ">10"},
      {"measurement": "Ratio IC50", "setting": "HT-29", "result": ">10"},
      {"measurement": "Ratio IC50", "setting": "CT26 [4]", "result": ">10"},
      {"measurement": "inhibition in vivo at 50 mg/kg", "setting": "CT26 [5]", "result": 63, "unit": "%"},
      {"measurement": "T/C", "setting": "CT26 [6]", "result": 28, "unit": "%"},
      {"measurement": "Activity", "setting": "[7]", "result": "Non-Toxic"},
      {"measurement": "Activity", "setting": "[8]", "result": "Non-Toxic"},
      {"measurement": "Activity", "setting": "[9]", "result": "Non-Toxic"},
      {"measurement": "Activity", "setting": "[10]", "result": "Non-Toxic"},
      {"measurement": "Activity", "setting": "[11]", "result": "Non-Toxic"},
      {"measurement": "Activity", "setting": "[12]", "result": "Non-Toxic"},
      {"measurement": "Activity", "setting": "[13]", "result": "Non-Toxic"},
      {"measurement": "Activity", "setting": "[14]", "result": "Non-Toxic"},
      {"measurement": "Activity", "setting": "U-251 [15]", "result": "Toxic"},
      {"measurement": "Activity", "setting": "HepG2 [16]", "result": "Toxic"},
      {"measurement": "inhibition", "setting": "[17]", "result": "Active"},
      {"measurement": "inhibition", "setting": "[18]", "result": "Active"},
      {"measurement": "Activity", "setting": "U-251 [19]", "result": "Toxic"},
      {"measurement": "Activity", "setting": "HepG2 [20]", "result": "Toxic"},
      {"measurement": "inhibition", "setting": "[21]", "result": "Active"},
      {"measurement": "inhibition", "setting": "[22]", "result": "Active"},
      {"measurement": "Kd", "setting": "[23]", "result": 110, "unit": "nM"}
    ]}
  ]
}
